From ChEMBL document CHEMBL1157300, “(+)-N-Deoxymilitarinone A, a neuritogenic pyridone alkaloid from the insect pathogenic fungus Paecilomyces farinosus” (J Nat Prod, 2006) come the findings set out here.

The test system of data set [1] is PC-12. Description: Induction of neurite outgrowth in rat PC12 cells at 3.3 uM after 48 hrs. The format is functional, cell-based. A digest of the protocol: (§1)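 PC-12 cells plated on collagen at 1 × 10^5 cells/mL and cultured 4 h. Compound added from MeOH at 3.3, 10, 33 or 100 µM (0.3% MeOH final), in duplicate, then incubated 48 h. Positive control NGF 10 ng/mL; negative control 0.3% MeOH. Over 300 cells or aggregates per well in six random fields scored by phase-contrast microscopy for neurite outgrowth.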

The test system of data set [2] is PC-12. Description: Neuritogenic activity in rat PC12 cells assessed as round shaped cells with no neurite outgrowth at 100 uM after 48 hrs. Format: functional. A digest of the protocol:
(§2)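 PC-12 cells on collagen (1 × 10^5 cells/mL, 4 h pre-culture) treated in duplicate for 48 h, compound delivered in MeOH (0.3% final); NGF 10 ng/mL and 0.3% MeOH controls. By phase contrast, over 300 cells or aggregates per well in six random fields classed as round with no neurite, neurite ≤ cell body, or neurite ≥ twice cell diameter; given as % of cells.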

For data set [3], the system named is PC-12. Description: Induction of neurite outgrowth in rat PC12 cells at 10 uM after 48 hrs. The format is functional, cell-based. In outline: as §1
Data set [4] is described as follows: Cytotoxicity against human IMR32 cells assessed as cell viability at 1 uM by MTT assay relative to control. The format is cell-based. To be noted: imr-32, 1 µM. In outline: (§3)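 IMR-32 cells grown in MEM/F12 with 10% fetal bovine serum; viability read by MTT assay in 96-well format. Test concentrations were 1, 10 and 100 µM, each tested six times.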
Data set [5] relates to PC-12. Description: Induction of neurite outgrowth in rat PC12 cells at 100 uM after 48 hrs. Format: functional. In outline:
as §1

Data set [6] is described as follows: Cytotoxicity against human IMR32 cells assessed as cell viability at 10 uM by MTT assay relative to control. To be noted: imr-32, 10 µM. The format is cell-based. In outline:
as §3

For data set [7], the system named is PC-12. Description: Neuritogenic activity in rat PC12 cells assessed as neurite length equal or less than cell body at 33 uM after 48 hrs. The format is functional. A digest of the protocol:
as §2

For data set [8], the system named is PC-12. Description: Neuritogenic activity in rat PC12 cells assessed as round shaped cells with no neurite outgrowth at 33 uM after 48 hrs. Format: functional. A digest of the protocol: as §2
Data set [9] deals with PC-12. Description: Neuritogenic activity in rat PC12 cells assessed as neurite length equal or less than cell body at 100 uM after 48 hrs. The format is functional. In outline: as §2
A short description of data set [10]: Cytotoxicity against human IMR32 cells assessed as cell viability at 100 uM by MTT assay relative to control. To be noted: read-out: Activity. The format is cell-based, IMR-32. A digest of the protocol:
as §3

Data set [11] relates to PC-12. Description: Induction of neurite outgrowth in rat PC12 cells at 33 uM after 48 hrs. Format: functional. In outline: as §1
In data set [12] the test system is PC-12. Description: Neuritogenic activity in rat PC12 cells assessed as neurite length twice the cell diameter or longer at 100 uM after 48 hrs. The format is functional. A digest of the protocol:
as §2

Structures are written as SMILES. Activity calls are given as the source filed them. The calls are words filed in the database; no cut-off is given here.

Take `CC[C@@H](C)C[C@@H](C)/C=C(C)/C=C/C=C/C(=O)c1c(O)c([C@]2(O)CC[C@@H](O)CC2)c[nH]c1=O` [N-DEOXYMILITARINONE A]: the result in the data set with PC-12 [1] and with PC-12 [3] was inactive. For the same compound, the Activity was 49% in the data set with PC-12 [2]; “Not Active” in data set [4]; 51% in the data set with PC-12 [5]; “Not Active” in data set [6]; 12% in the data set with PC-12 [7]; 88% in the data set on PC-12 [8]. Besides, the Activity was found to be 30% in the data set on PC-12 [9], 12% in the data set on PC-12 [11] and 21% with PC-12 [12]. Also, in data set [10], the viability at 100 µM is 22%.
